MC4R ag barr – activates human MC4R beta-arrestin recruitment; U2OS MC4R beta-arrestin complementation, luminescence; percent of melanotan II response, DMSO zero; activation, % at 8.9 µM; 360,000 compounds, 0.98% hits;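 active = activation above a per-plate cutoff, the mean activation of sample wells on that plate plus 3 SD, cut at about 8% in these data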
MC4R antag cAMP – blocks human MC4R cAMP signaling. MC4R-expressing cells, MTII-stimulated cAMP, LANCE TR-FRET. inhibition, % at 6.5 µM. 360,000 compounds, 0.48% hits;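 active = inhibition above its plate's cutoff, the mean of tested wells on that plate plus 3 SD, cut at about 29% in these data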;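 also: 0% = Melanotan II alone and 100% = Melanotan II plus saturating MCL0020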
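system = U2OS cells with stable human MC4R expression | also added = Melanotan II challenge after compound preincubation | dosing = one concentration, 6.5 µM nominal | incubation = compound 30 min, challenge 1 h, detection 1 h | measured by = TR-FRET with Eu-cAMP and labeled anti-cAMP, 671 nm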
CSC inhib – cancer stem cell inhibition; 300,000 compounds, 1.1% hits; cancer stem cell-like cells viability, luminescence; AID 2717; inhibition, % at 7.5 µM; in the data active = inhibition above about 75%; tested in HMLE shEcad cells
ANO1 block – blocks the mouse calcium-activated chloride channel TMEM16A. Q8BHY3. HEK293 TMEM16A/YFP iodide influx fluorescence, ionomycin. normalized B-score (activity score, 25-100; higher = stronger inhibition) at 10 µM. 310,000 compounds, 1.2% hits. AID 588511;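 active = ratio plate-corrected score three or more library SD toward inhibition, starting fluorescence score within five deviations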;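 also: score derived from kinetic fluorescence span divided by baseline fluorescence per well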
Target sequence (Q8BHY3 whole entry, looked up): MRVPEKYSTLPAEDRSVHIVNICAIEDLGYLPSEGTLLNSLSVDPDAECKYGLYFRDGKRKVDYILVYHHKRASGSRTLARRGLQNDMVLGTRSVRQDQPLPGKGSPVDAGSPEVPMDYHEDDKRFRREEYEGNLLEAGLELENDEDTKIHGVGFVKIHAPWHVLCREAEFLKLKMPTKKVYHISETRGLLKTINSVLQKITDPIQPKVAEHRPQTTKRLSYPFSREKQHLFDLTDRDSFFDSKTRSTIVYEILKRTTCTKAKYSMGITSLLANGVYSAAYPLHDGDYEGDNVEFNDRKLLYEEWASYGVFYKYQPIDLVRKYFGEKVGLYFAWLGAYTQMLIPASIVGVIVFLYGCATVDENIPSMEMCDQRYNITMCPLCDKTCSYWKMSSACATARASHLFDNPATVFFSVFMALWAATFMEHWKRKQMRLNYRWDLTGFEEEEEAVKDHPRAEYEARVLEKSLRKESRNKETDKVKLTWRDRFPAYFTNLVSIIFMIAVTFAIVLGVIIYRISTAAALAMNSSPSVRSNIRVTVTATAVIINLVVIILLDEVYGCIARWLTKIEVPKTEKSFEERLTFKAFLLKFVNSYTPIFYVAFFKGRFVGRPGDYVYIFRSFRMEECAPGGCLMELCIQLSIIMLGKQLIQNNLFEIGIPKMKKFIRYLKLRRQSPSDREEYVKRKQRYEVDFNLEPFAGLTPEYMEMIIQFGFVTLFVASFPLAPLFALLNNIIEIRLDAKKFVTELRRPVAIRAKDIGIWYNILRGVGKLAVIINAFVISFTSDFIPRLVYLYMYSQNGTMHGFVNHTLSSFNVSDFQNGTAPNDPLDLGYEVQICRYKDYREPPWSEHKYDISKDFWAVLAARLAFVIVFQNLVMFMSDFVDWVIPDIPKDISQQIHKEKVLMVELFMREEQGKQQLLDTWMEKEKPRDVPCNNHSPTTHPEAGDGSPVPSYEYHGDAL
ANO1 activ – activators or potentiators of mouse TMEM16A chloride channel; Q8BHY3; HEK293 TMEM16A/YFP-H148Q/I152L, iodide quench fluorescence; stronger effect = lower value; B-score at 10 µM; 340,000 compounds, 0.3% hits;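 active = fluorescence-ratio B-score plate-corrected deviation score at least 3 library SD below zero, with starting fluorescence score within 5 deviations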;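 also: channel opened by trigger with iodide after compound preincubation; score built on the fluorescence ratio of max minus min over baseline; more negative score means more quench and so TMEM16A activation or potentiation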
Beta cell apopt – beta cell apoptosis inhibition | INS-1E cytokine-induced death, ATP luminescence, 48 h; percent of positive-control rescue, neutral wells zero | protection from apoptosis, % (test concentration not listed) | 300,000 compounds, 0.8% hits | AID 435005;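 active = Every replicate reaches about 75%, or at least half do and their mean reaches it too, limit read from the data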;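 also: 0% = cytokine-treated negative control wells and 100% = positive control rescue; higher means more ATP so stronger rescue from cytokine killing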
Active calls of the source: *; i = inactive; / = no result shown. The list is not random: actives were taken first. Their share in the collection is about 3.8%.

SMILES	MC4R ag barr	MC4R antag cAMP	CSC inhib	ANO1 block	ANO1 activ	Beta cell apopt
COc1ccc(NS(=O)(=O)c2cccc(C(=O)NNC(=O)c3ccc(O)c(Cl)c3)c2)cc1	-0.8	-3.3	-10.5	/	i	-4.8
O=C(C1=C[C@@H](c2ccccc2)C[C@@H](OCCCCO)O1)N1CCOCC1	-0.8	0.9	7.0	100*	i	-1.1
COc1ccc(-n2c(-c3ccc(Br)cc3)c[n+]3c2CCC3)cc1	0.5	14.6	2.2	i	i	75.6*
O=C(O)Cn1nc2c3c(cccc3c1=O)-c1ccccc1-2	-0.5	2.9	-1.0	i	i	-1.7
Cc1ccc(S(=O)(=O)Cc2cc(F)c([N+](=O)[O-])cc2[N+](=O)[O-])cc1	1.6	30.6*	102.2*	i	i	/
Cc1cccc(N2C(=O)/C(=C/c3cccnc3)SC2=S)c1	1.3	8.6	3.6	i	i	-6.1
COC1C(O)C(O)C(O)C(O)C1O (stereo unspecified)	-0.2	16.1	/	/	i	/
O=S(=O)(Nc1ccc(O)c(Sc2nc3ccccc3s2)c1)c1cccc2ccccc12	0.4	10.4	80.6*	i	i	-8.4
O=[N+]([O-])c1ccc(-c2nc(Nc3cccc(O)c3)c3ccccc3n2)cc1	7.9	5.9	94.4*	i	i	/
COc1ccc(CC(=O)NNC(=O)c2ccc(SCc3cc(F)ccc3F)c([N+](=O)[O-])c2)cc1	9.0*	4.2	-9.2	i	i	2.4
O=C(CNC(=O)c1ccccc1)Nc1cccc(C(F)(F)F)c1	0.0	8.1	0.6	i	i	/
Cc1cc(N2CCN(C)CC2)nc2ccc(NC(=S)NCCC(C)C)cc12	-1.4	11.4	82.9*	i	i	0.0
COc1ccc(C(=O)C(C)OC(=O)CCN2C(=O)C3CC=CCC3C2=O)cc1 (stereo unspecified)	-0.7	-4.5	/	/	i	-5.4
Cc1ccc(C(=O)NNc2c3ccccc3nc3ccccc23)cc1	-1.9	-13.3	6.7	i	i	14.8
CCOC(=O)C1=C(C)N2C(=C(C#N)[C@@H]1c1ccc(C(=O)OC)cc1)SC[C@@]2(O)C(C)(C)C	0.5	32.9*	82.0*	i	i	24.6
O=C(NN=Cc1c(O)ccc2ccccc12)c1ccc2c(c1)OCO2	1.6	-5.4	10.4	/	i	-6.0
Cc1cccc(C)c1NC(=O)CN(C)C(=O)CN1C(=O)NC(C)(C)C1=O	-1.8	4.7	/	/	i	-0.4
O=C(NNC(=S)NC(=O)C12CC3CC(CC(C3)C1)C2)c1ccncc1	-3.8	-0.4	-10.9	25*	i	22.3
Cc1c(/C=N/Nc2nc3ccccc3[nH]2)c2ccccc2n1C	0.9	2.2	35.5	i	i	117.0*
Cc1ccc(-c2nc3sc4c(N)ncnc4c3c3c2CCCC3)cc1	8.4*	6.1	-4.7	i	i	/
Cc1ccc(S(=O)(=O)N2[C@@H](c3ccc(C(C)(C)C)cc3)C(C(=O)O)=CC[C@H]2c2ccc(Cl)c(Cl)c2)cc1	7.5	-6.9	/	/	/	/
Cc1ccc(NNC(=O)C(=O)N2CCCCC2)cc1	-0.8	6.0	112.0*	i	i	/
COc1cccc(C(NC(C)=O)c2nc(-c3cccc4cccnc34)cs2)c1 (stereo unspecified)	-0.6	2.5	/	/	/	/
CCn1c(-c2ccc(N(C)C)cc2)nc2ccccc21	-2.6	0.2	5.6	i	i	112.8*
Cc1cc(C)n(-c2nc3ccccc3c(=O)n2OCC#N)n1	-0.1	11.9	40.5	i	i	84.1*
CCN(CC)c1ccc(/C=N/NC(=O)c2c(Cl)cnn2C)c(O)c1	-1.6	4.2	-5.6	i	i	95.0*
S=C(NCCc1cccc(Cl)c1)NC1CCCCC1	1.6	5.8	-5.3	i	i	0.6
COc1cccc(Nc2nc(-c3ccccc3)nc3ccccc23)c1	1.9	14.1	91.5*	i	i	8.3

Assay outcomes as filed in PubChem BioAssay.
